In brackets after ≈: the same amount, converted by molar mass. Several values for one entry are separate records, joined by “and”; a condition that tells them apart may be missing. Identical values can stand only once.
Key:
[1] = species: Mus musculus; assay: Days of the first positive reaction in […] mice.; format: functional
In short: (§1)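 Phototoxic skin reaction test in depilated female CD-1 mice. A single oral dose (gavage) or subcutaneous dose was given, followed 1 h later by 3 h of UVA exposure (320–400 nm). The regimen was repeated for up to 4 consecutive days, with initial doses of 30, 100 and 300 mg/kg. PTD50 was derived by the probit method. The first day of positive reaction and the no-effect dose were taken from the raw data.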

[2] = species: Mus musculus; assay: Number of mice which show positive phototoxic reaction in 5 mice; format: functional
[3] = tested on: Escherichia coli; assay: In vivo efficacy in mouse protection test in Escherichia coli Vogel administered by subcutaneous injection.; format: functional; details: Escherichia coli, sc; read-out: PD50
In short: (§2)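 Acute lethal systemic infections in female Charles River CD-1 mice. A single dose was given at challenge, orally by gavage or by subcutaneous injection. PD50 (median protective dose, mg/kg) was determined.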

[4] = tested on: Escherichia coli; assay: In vivo efficacy in mouse protection test in Escherichia coli Vogel dose administered orally by gavage.; format: functional; details: Escherichia coli, po; read-out: PD50; in short: as §2
[5] = tested on: Escherichia coli; assay: Minimum inhibitory concentration (MIC) against gram negative bacteria Escherichia coli H-560.; format: functional; details: Escherichia coli; read-out: MIC
In short: (§3)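 MICs were determined by standard broth microtitration against 11 Gram-positive and Gram-negative organisms, in µg/mL. Values come from duplicate or triplicate experiments and are accurate to ±50%.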

[6] = tested on: Escherichia coli; assay: Minimum inhibitory concentration (MIC) against gram negative bacteria Escherichia coli Vogel.; format: functional; details: Escherichia coli; read-out: MIC; in short: as §3
[7] = tested on: Enterobacter cloacae; assay: Minimum inhibitory concentration (MIC) against gram negative bacteria Enterobacter cloacae MA-2646.; format: functional
[8] = tested on: Klebsiella pneumoniae; assay: Minimum inhibitory concentration (MIC) against gram negative bacteria Klebsiella pneumoniae MGH-2.; format: functional; details: Klebsiella pneumoniae; read-out: MIC; in short: as §3
[9] = species: Mus musculus; assay: Dose required to induce phototoxic reaction in 50% of mice by probit method at different dosage forms.; format: functional
[10] = species: Mus musculus; assay: Dose which has no effect to induce phototoxic reaction in 50% of mice by probit method.; format: functional
[11] = tested on: Mus musculus; assay: Maximum tolerance dose was measured for phototoxic skin reaction by po administration; format: functional
[12] = Minimum inhibitory concentration (MIC) against gram negative bacteria Prot. rettgeri M-1771.; format: functional, Providencia rettgeri; details: Providencia rettgeri; read-out: MIC; in short: as §3
[13] = tested on: Pseudomonas aeruginosa; assay: In vivo efficacy (s.c.) against Pseudomonas aeruginosa in mouse protection test; format: functional; details: Pseudomonas aeruginosa, sc; read-out: PD50; in short: as §2
[14] = tested on: Pseudomonas aeruginosa; assay: In vivo efficacy (orally) against Pseudomonas aeruginosa in mouse protection test; format: functional; details: Pseudomonas aeruginosa, po; read-out: PD50; in short: as §2
[15] = tested on: Pseudomonas aeruginosa; assay: Minimum inhibitory concentration (MIC) against gram negative bacteria Pseudomonas aeruginosa UI-18.; format: functional; details: Pseudomonas aeruginosa; read-out: MIC; in short: as §3
[16] = tested on: Streptococcus pyogenes; assay: In vivo efficacy (s.c.) against Streptococcus pyogenes C-203 in mouse protection test; format: functional; details: Streptococcus pyogenes, sc; read-out: PD50; in short: as §2
[17] = tested on: Streptococcus pyogenes; assay: In vivo efficacy (orally) against Streptococcus pyogenes C-203 in mouse protection test; format: functional; details: Streptococcus pyogenes, po; read-out: PD50; in short: as §2
[18] = tested on: Staphylococcus aureus; assay: Minimum inhibitory concentration (MIC) against gram positive bacteria Staphylococcus aureus H-228.; format: functional; details: Staphylococcus aureus; read-out: MIC; in short: as §3
[19] = tested on: Staphylococcus aureus; assay: Minimum inhibitory concentration (MIC) against gram positive bacteria Staphylococcus aureus UC-76.; format: functional; details: Staphylococcus aureus; read-out: MIC; in short: as §3
[20] = tested on: Enterococcus faecalis; assay: Minimum inhibitory concentration (MIC) against gram positive bacteria Streptococcus faecalis MGH-2.; format: functional; details: Enterococcus faecalis; read-out: MIC; in short: as §3
[21] = tested on: Streptococcus pneumoniae; assay: Minimum inhibitory concentration (MIC) against gram positive bacteria Streptococcus pneumoniae SV-1.; format: functional; details: Streptococcus pneumoniae; read-out: MIC; in short: as §3
[22] = tested on: Streptococcus pyogenes; assay: Minimum inhibitory concentration (MIC) against gram positive bacteria Streptococcus pyogenes C-203.; format: functional; details: Streptococcus pyogenes; read-out: MIC; in short: as §3
[23] = tested on: Streptococcus pneumoniae; assay: In vivo efficacy (s.c.) against Streptococcus pneumoniae SV-1 in mouse protection test; format: functional; details: Streptococcus pneumoniae, sc; read-out: PD50; in short: as §2
[24] = tested on: Streptococcus pneumoniae; assay: In vivo efficacy (orally) against Streptococcus pneumoniae SV-1 in mouse protection test; format: functional; details: Streptococcus pneumoniae, po; read-out: PD50; in short: as §2
[25] = Number of mice which show positive phototoxic reaction in 5 mice at peroral dose; format: functional, Mus musculus
In short: (§4)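 Depilated female CD-1 mice got a single oral (gavage) or subcutaneous dose, then UVA (320–400 nm) exposure for 3 h starting 1 h post-dose. This was repeated for up to 4 consecutive days. Initial doses were 30, 100 and 300 mg/kg. PTD50 was derived by probit. First day of positive reaction and no-effect dose were taken from the raw data.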

[26] = Number of mice which show positive phototoxic reaction in 5 mice at subcutaneous dose; format: functional, Mus musculus; in short: as §4
[27] = tested on: Mus musculus; assay: Maximum tolerance dose was measured for phototoxic skin reaction by sc administration; format: functional; in short: as §4
[28] = Days of the first positive reaction in […] mice; format: functional, Mus musculus; in short: as §4
[29] = tested on: Mus musculus; assay: Maximum tolerance dose was measured for phototoxic skin reaction by po administration in mice; format: functional; in short: as §4
[30] = tested on: Staphylococcus aureus; assay: Minimum inhibitory concentration (MIC) against gram positive bacteria Staphylococcus aureus H-228; format: functional; in short: as §3
[31] = tested on: Escherichia coli; assay: Minimum inhibitory concentration (MIC) against gram negative bacteria Escherichia coli H-560; format: functional; in short: as §3
[32] = Minimum inhibitory concentration (MIC) against gram negative bacteria Prot. rettgeri M-1771; format: functional; details: Providencia rettgeri; in short: as §3
[33] = species: Mus musculus; assay: Number of mice which show positive phototoxic reaction.; format: functional; in short: as §1

Row | Structure (SMILES) | ED50 [3] [mg/kg] | ED50 [4] [mg/kg] | MIC [5] [µg/mL] | MIC [6] [µg/mL] | MIC [7] [µg/mL] | MIC [8] [µg/mL] | PTD50 [9] | No effect dose [10] | MTD [11] [mg/kg] | MIC [12] [µg/mL] | MIC [15] [µg/mL] | ED50 [16] [mg/kg] | ED50 [17] [mg/kg] | MIC [18] [µg/mL] | MIC [19] [µg/mL] | MIC [20] [µg/mL] | MIC [21] [µg/mL] | MIC [22] [µg/mL] | ED50 [23] [mg/kg] | ED50 [24] [mg/kg] | also measured
1 | NC1CCN(c2c(F)cc3c(=O)c(C(=O)O)cn(C4CC4)c3c2C(F)(F)F)C1 (centres undefined) | 1.4 | 2.9 | 0.025 (≈ 0.0626 µM) | 0.05 (≈ 0.125 µM) | 0.05 (≈ 0.125 µM) | 0.2 (≈ 0.501 µM) | >300 mg/kg | 300 mg/kg | 300 | 0.4 (≈ 1 µM) | 1.6 (≈ 4.01 µM) | 26 | 32 | 0.1 (≈ 0.25 µM) | 0.05 (≈ 0.125 µM) | 0.4 (≈ 1 µM) | 0.4 (≈ 1 µM) | 0.4 (≈ 1 µM) | 26 | 25 | Day of first positve reaction [1]: 0; No. of pos rxns [2]: 0; ED50 [13]: 23 mg/kg; ED50 [14]: 53 mg/kg
2 | CCn1cc(C(=O)O)c(=O)c2cc(F)c(N3CCNCC3)cc21 [NORFLOXACIN] | 0.6 | 4 | 0.1 (≈ 0.313 µM) | 0.025 (≈ 0.0783 µM) | 0.1 (≈ 0.313 µM) | 0.05 (≈ 0.157 µM) | >300 mg/kg and 172 mg/kg | 300 mg/kg and 100 mg/kg | 300 | 0.025 (≈ 0.0783 µM) | 0.2 (≈ 0.626 µM) | 45 | > 100 | 0.8 (≈ 2.51 µM) | 0.05 (≈ 0.157 µM) | 1.6 (≈ 5.01 µM) | 1.6 (≈ 5.01 µM) | 0.8 (≈ 2.51 µM) | 150 | > 100 | No. of pos rxns [25]: 0; No. of pos rxns [26]: 5; MTD [27]: 300 mg/kg; ED50 [13]: 11 mg/kg; ED50 [14]: 76 mg/kg
3 | O=C(O)c1cn(C2CC2)c2c(C(F)(F)F)c(N3CCNCC3)c(F)cc2c1=O | 0.9 | 1.8 |  | 0.05 (≈ 0.125 µM) | 0.05 (≈ 0.125 µM) | 0.1 (≈ 0.25 µM) | >100 mg/kg | 100 mg/kg |  |  | 1.6 (≈ 4.01 µM) |  |  |  | 0.1 (≈ 0.25 µM) | 0.4 (≈ 1 µM) | 0.4 (≈ 1 µM) | 0.4 (≈ 1 µM) | 26 | 75 | Day of first positve reaction [28]: 0; No. of pos rxns [2]: 0; MTD [29]: 100 mg/kg; MIC [30]: 0.4 µg/mL (≈ 1 µM); MIC [31]: 0.05 µg/mL (≈ 0.125 µM); MIC [32]: 0.2 µg/mL (≈ 0.501 µM)
4 | NC1CCCN(c2c(F)cc3c(=O)c(C(=O)O)cn(C4CC4)c3c2F)C1 (centres undefined) | 1.4 | 4.7 | 0.2 (≈ 0.55 µM) | 0.2 (≈ 0.55 µM) | 0.2 (≈ 0.55 µM) | 0.2 (≈ 0.55 µM) | >100 mg/kg | 100 mg/kg | 100 | 0.2 (≈ 0.55 µM) | 0.2 (≈ 0.55 µM) | 3.4 | 32 | 0.1 (≈ 0.275 µM) | 0.025 (≈ 0.0688 µM) | 0.1 (≈ 0.275 µM) | 0.1 (≈ 0.275 µM) | 0.1 (≈ 0.275 µM) |  |  | Day of first positve reaction [1]: 0; No. of pos rxns [33]: 0

Reference: ChEMBL document CHEMBL1125291, “New 8-(trifluoromethyl)-substituted quinolones. The benefits of the 8-fluoro group with reduced phototoxic risk” (1992)
